Experiments:
Type in all cases: cell-based
[1] = test system: LPS-induced NO release in RAW264.7 cells; test: Inhibition of LPS-induced NO release, Griess reagent test; details: Mus musculus, RAW264.7, 24 h, read-out: IC50 NO
In short: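 Log-phase RAW264.7 cells were seeded at 4 × 10^5 cells per mL in 96-well plates and grown 24 h. They were pretreated with test compound or indomethacin for 30 min, then stimulated with LPS (0.5 mg L−1) for 24 h more. NO in the supernatant was measured by Griess method and quantified against an NaNO2 standard curve. IC50 came from dose–response experiments.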

[2] = test system: LPS-induced IL-6 release in RAW264.7 cells; test: Inhibition of LPS-induced IL-6 production, ELISA; details: Mus musculus, RAW264.7, 24 h, read-out: IC50 IL-6
In short: (§1)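 Log-phase RAW264.7 cells, 4 × 10^5 cells per mL, were grown 24 h before dosing. They received test compound or indomethacin for 30 min, then LPS (0.5 mg L−1) for a further 24 h. IL-6 or TNF-α in the culture medium was measured by commercial ELISA, reading absorbance at 450 nm against a standard curve. IC50 came from dose–response experiments.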

[3] = test system: LPS-induced TNF-α release in RAW264.7 cells; test: Inhibition of LPS-induced TNF-α production, ELISA; details: Mus musculus, RAW264.7, 24 h, read-out: IC50 TNF-α
In short: as §1

[4] = test system: RAW264.7 cells; test: Cytotoxicity, CCK-8 assay; details: RAW264.7 cells, 24, 48 and 72 h; DEX 27.964 μM, 13b 12.326 μM, 13d 23.684 μM

IC50 [1]: 21.2 ± 0.517 µM | IC50 [2]: 0.247 ± 0.073 µM | IC50 [3]: 27.8 ± 0.643 µM
Structure (SMILES): C[C@@H]1C[C@H]2[C@@H]3CCC4=CC(=O)C=C[C@]4(C)[C@@]3(F)[C@@H](O)C[C@]2(C)[C@@]1(O)C(=O)CO [DEX, dexamethasone]
cytotoxicity: cell activity / proliferation versus control (in words) [4]: no discernible change in cell activity

Reference: article PMC11134322 (RSC Advances, 2024)
